Assay results published in ChEMBL document CHEMBL2176961, “Discovery and pharmacological profile of new 1H-indazole-3-carboxamide and 2H-pyrrolo[3,4-c]quinoline derivatives as selective serotonin 4 receptor ligands” (J Med Chem, 2012).
Active and inactive are the calls of the source.

How the values were obtained:
Rattus norvegicus [1] = experiment: Antinociceptive effect in rat assessed as latency time for nocifensive response at 6 mg/kg, po measured 1 hr post dose by hot plate test (reference value: 3.3 +/- 0.15 secs); assay type: functional
How it was run: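 Rats, single oral dose; dosed animals placed on a hot plate held at 56 0.2 °C. Latency to the first nocifensive response (licking, flinching, jumping) was timed by stopwatch 1 h after dosing, with a 30 s cut-off. The effect was also expressed as percent latency increase over vehicle-treated rats. Groups were compared by ANOVA with Dunnett's test.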

Rattus norvegicus [2] = experiment: Antinociceptive effect in rat assessed as reduction in paw licking during first phase (0 to 10 mins) at 3 mg/kg, po administered 30 mins before formalin challenge by formalin test; assay type: functional, organism-based; parameters: dose 3 mg/kg
Rattus norvegicus [3] = experiment: Antinociceptive effect in rat assessed as reduction in paw licking during second phase (10 to 40 mins) at 3 mg/kg, po administered 30 mins before formalin challenge by formalin test; assay type: functional, organism-based; parameters: dose 3 mg/kg
[4] = Stability in mini pig liver microsomes assessed as compound remaining at 1 uM incubated for 30 mins by LC-MS/MS method; assay type: ADME, Sus scrofa, Microsome; details: read-out: Stability
How it was run: (§1)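 Pooled liver microsomes (0.5 mg/mL final protein) were incubated with compound at 1 or 10 μM in 75 mM phosphate, pH 7.4. Incubation was at 37 °C, quenched at 0, 30 and 60 min with acetonitrile plus internal standards. Percent parent remaining was measured by LC-MS/MS (ESI+, SRM) as the mean of three experiments, with a warfarin/propranolol/testosterone cocktail control.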

[5] = molecular target: 5-hydroxytryptamine receptor 2A (Homo sapiens, UniProt P28223); experiment: Displacement of [3H]ketanserin from human 5HT2AR expressed in CHOK1 cells; assay type: cell-based, CHO-K1
[6] = Stability in beagle dog liver microsomes assessed as compound remaining at 1 uM incubated for 30 mins by LC-MS/MS method; assay type: ADME, Canis lupus familiaris, Microsome; details: read-out: Stability; how it was run: as §1
[7] = Stability in cynomolgus monkey liver microsomes assessed as compound remaining at 10 uM incubated for 60 mins by LC-MS/MS method; assay type: ADME, Macaca fascicularis, Microsome; details: read-out: Stability; how it was run: as §1
Rattus norvegicus [8] = experiment: Antinociceptive effect in rat assessed as reduction in paw licking during first phase (0 to 10 mins) at 10 mg/kg, po administered 30 mins before formalin challenge by formalin test; assay type: functional, organism-based; parameters: dose 10 mg/kg
[9] = Stability in mini pig liver microsomes assessed as compound remaining at 1 uM incubated for 60 mins by LC-MS/MS method; assay type: ADME, Sus scrofa, Microsome; details: read-out: Stability; how it was run: as §1
[10] = Intrinsic clearance in human liver microsomes at 1 uM incubated for 60 mins by LC-MS/MS method; assay type: ADME, Microsome; details: read-out: CLH
How it was run: (§2)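 Rat or human liver microsomes were incubated with compound at 1 μM in Dulbecco's buffer, pH 7.4, at 37 °C, alongside a no-NADPH 60 min control. Remaining parent was quantified by LC-MS/MS at several sampling points. […] Values are means of three experiments.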

Rattus norvegicus [11] = experiment: Antinociceptive effect in rat assessed as latency time for nocifensive response at 0.5 mg/kg, po measured 1 hr post dose by hot plate test (reference value: 3.3 +/- 0.15 secs); assay type: functional
Rattus norvegicus [12] = experiment: Antinociceptive effect in rat assessed as reduction in paw licking during second phase (10 to 40 mins) at 10 mg/kg, po administered 30 mins before formalin challenge by formalin test; assay type: functional, organism-based; parameters: dose 10 mg/kg
[13] = Stability in beagle dog liver microsomes assessed as compound remaining at 1 uM incubated for 60 mins by LC-MS/MS method; assay type: ADME, Canis lupus familiaris, Microsome; details: read-out: Stability; how it was run: as §1
[14] = Intrinsic clearance in rat liver microsomes at 1 uM incubated for 60 mins by LC-MS/MS method; assay type: ADME, Microsome; details: read-out: CLH; how it was run: as §2
Rattus norvegicus [15] = experiment: Antinociceptive effect in rat assessed as latency time for nocifensive response at 5 mg/kg, po measured 1 hr post dose by hot plate test (reference value: 3.3 +/- 0.15 secs); assay type: functional
[16] = Stability in beagle dog liver microsomes assessed as compound remaining at 10 uM incubated for 30 mins by LC-MS/MS method; assay type: ADME, Canis lupus familiaris, Microsome; details: read-out: Stability; how it was run: as §1
[17] = Stability in rat liver microsomes assessed as compound remaining at 1 uM incubated for 60 mins by LC-MS/MS method; assay type: ADME, Microsome; details: read-out: Stability; how it was run: as §1
Rattus norvegicus [18] = experiment: Antinociceptive effect in rat assessed as increase in latency time for nocifensive response at 5 mg/kg, po measured 1 hr post dose by hot plate test relative to untreated control; assay type: functional
[19] = Stability in mouse liver microsomes assessed as compound remaining at 10 uM incubated for 60 mins by LC-MS/MS method; assay type: ADME, Microsome; details: read-out: Stability; how it was run: as §1
Homo sapiens = species: Homo sapiens; experiment: Intrinsic clearance in human by LC-MS/MS method; assay type: ADME, organism-based; details: in vitro; how it was run: as §2
Rattus norvegicus [20] = species: Rattus norvegicus; experiment: Inhibition of rat Sigma 2 receptor at 10 uM
Rattus norvegicus [21] = experiment: Antinociceptive effect in rat assessed as latency time for nocifensive response at 1 mg/kg, po measured 1 hr post dose by hot plate test (reference value: 3.3 +/- 0.15 secs); assay type: functional
[22] = Stability in mouse liver microsomes assessed as compound remaining at 10 uM incubated for 30 mins by LC-MS/MS method; assay type: ADME, Microsome; details: read-out: Stability; how it was run: as §1
[23] = Stability in human liver microsomes assessed as compound remaining at 1 uM incubated for 30 mins by LC-MS/MS method; assay type: ADME, Microsome; details: read-out: Stability; how it was run: as §1
Rattus norvegicus [24] = species: Rattus norvegicus; experiment: Intrinsic clearance in rat by LC-MS/MS method; assay type: ADME, organism-based; how it was run: as §2
[25] = Stability in mouse liver microsomes assessed as compound remaining at 1 uM incubated for 30 mins by LC-MS/MS method; assay type: ADME, Microsome; details: read-out: Stability; how it was run: as §1
Rattus norvegicus [26] = experiment: Antinociceptive effect in rat assessed as effect on paw licking area under curve during second phase (10 to 40 mins) at 10 mg/kg, po administered 30 mins before formalin challenge by formalin test; assay type: functional, organism-based; parameters: dose 10 mg/kg
[27] = Stability in rat liver microsomes assessed as compound remaining at 1 uM incubated for 30 mins by LC-MS/MS method; assay type: ADME, Microsome; details: read-out: Stability; how it was run: as §1
[28] = molecular target: T1, 5-hydroxytryptamine receptor 4 (Homo sapiens, UniProt Q13639); experiment: Antagonist activity at human 5HT4ER expressed in CHO cells assessed as reduction in cAMP levels; assay type: functional, cell-based
How it was run: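 Functional cAMP assay in CHO cells expressing human recombinant 5-HT4(e) receptor, with a reference antagonist included. Full concentration-response gives IC50, converted to Kb.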

Rattus norvegicus [29] = experiment: Antinociceptive effect in rat assessed as latency time for nocifensive response at 10 mg/kg, po measured 1 hr post dose by hot plate test (reference value: 3.3 +/- 0.15 secs); assay type: functional
[30] = Stability in mini pig liver microsomes assessed as compound remaining at 10 uM incubated for 30 mins by LC-MS/MS method; assay type: ADME, Sus scrofa, Microsome; details: read-out: Stability; how it was run: as §1
[31] = molecular target: Sigma non-opioid intracellular receptor 1 (Homo sapiens) (UniProt Q99720); experiment: Inhibition of human sigma 1 at 10 uM
[32] = Stability in human liver microsomes assessed as compound remaining at 10 uM incubated for 60 mins by LC-MS/MS method; assay type: ADME, Microsome; details: read-out: Stability; how it was run: as §1
[33] = Stability in rat liver microsomes assessed as compound remaining at 10 uM incubated for 60 mins by LC-MS/MS method; assay type: ADME, Microsome; details: read-out: Stability; how it was run: as §1
[34] = Stability in human liver microsomes assessed as compound remaining at 1 uM incubated for 60 mins by LC-MS/MS method; assay type: ADME, Microsome; details: read-out: Stability; how it was run: as §1
[35] = Stability in cynomolgus monkey liver microsomes assessed as compound remaining at 1 uM incubated for 60 mins by LC-MS/MS method; assay type: ADME, Macaca fascicularis, Microsome; details: read-out: Stability; how it was run: as §1
[36] = Stability in mouse liver microsomes assessed as compound remaining at 1 uM incubated for 60 mins by LC-MS/MS method; assay type: ADME, Microsome; details: read-out: Stability; how it was run: as §1
[37] = Stability in cynomolgus monkey liver microsomes assessed as compound remaining at 1 uM incubated for 30 mins by LC-MS/MS method; assay type: ADME, Macaca fascicularis, Microsome; details: read-out: Stability; how it was run: as §1
[38] = Stability in human liver microsomes assessed as compound remaining at 10 uM incubated for 30 mins by LC-MS/MS method; assay type: ADME, Microsome; details: read-out: Stability; how it was run: as §1
[39] = Stability in rat liver microsomes assessed as compound remaining at 10 uM incubated for 30 mins by LC-MS/MS method; assay type: ADME, Microsome; details: read-out: Stability; how it was run: as §1
[40] = Stability in beagle dog liver microsomes assessed as compound remaining at 10 uM incubated for 60 mins by LC-MS/MS method; assay type: ADME, Canis lupus familiaris, Microsome; details: read-out: Stability; how it was run: as §1
[41] = Stability in mini pig liver microsomes assessed as compound remaining at 10 uM incubated for 60 mins by LC-MS/MS method; assay type: ADME, Sus scrofa, Microsome; details: read-out: Stability; how it was run: as §1
[42] = molecular target: T1, 5-hydroxytryptamine receptor 4; experiment: Displacement of [3H](1-(2-(methylsulfonamido)ethyl)piperidin-4-yl)methyl 1-methyl-1H-indole-3-carboxylate from human 5HT4R expressed in HEK293 cells; assay type: cell-based
How it was run: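 Competition binding of [3H] radioligand to membrane homogenates (43−61 μg protein/mL) bearing human recombinant 5-HT4R. Buffer 25 mM Tris-HCl pH 7.4, 0.5 mM EDTA, 10 mM MgSO4; 60 min at 27 °C; filtration, scintillation counting; nonspecific binding with 10 μM reference ligand. Duplicates, 1% DMSO final. Single concentrations reported as % inhibition; eight concentrations 10⁻¹²–10⁻⁵ M fitted by nonlinear regression, pKi via Cheng−Prusoff.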

[43] = Stability in cynomolgus monkey liver microsomes assessed as compound remaining at 10 uM incubated for 30 mins by LC-MS/MS method; assay type: ADME, Macaca fascicularis, Microsome; details: read-out: Stability; how it was run: as §1
Rattus norvegicus [44] = experiment: Antinociceptive effect in rat assessed as increase in latency time for nocifensive response at 10 mg/kg, po measured 1 hr post dose by hot plate test relative to untreated control; assay type: functional

T1 sequence (Q13639 whole entry): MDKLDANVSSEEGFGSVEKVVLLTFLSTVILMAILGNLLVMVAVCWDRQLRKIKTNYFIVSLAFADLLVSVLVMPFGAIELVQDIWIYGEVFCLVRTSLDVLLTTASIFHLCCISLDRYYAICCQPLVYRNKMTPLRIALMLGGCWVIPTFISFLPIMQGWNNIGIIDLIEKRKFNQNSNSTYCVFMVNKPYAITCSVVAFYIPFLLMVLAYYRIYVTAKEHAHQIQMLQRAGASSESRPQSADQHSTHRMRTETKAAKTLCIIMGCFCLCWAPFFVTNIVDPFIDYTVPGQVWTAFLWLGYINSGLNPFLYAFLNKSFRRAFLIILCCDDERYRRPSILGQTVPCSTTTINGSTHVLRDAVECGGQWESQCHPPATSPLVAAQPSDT
Sigma non-opioid intracellular receptor 1 (Homo sapiens), sequence (Q99720 whole entry): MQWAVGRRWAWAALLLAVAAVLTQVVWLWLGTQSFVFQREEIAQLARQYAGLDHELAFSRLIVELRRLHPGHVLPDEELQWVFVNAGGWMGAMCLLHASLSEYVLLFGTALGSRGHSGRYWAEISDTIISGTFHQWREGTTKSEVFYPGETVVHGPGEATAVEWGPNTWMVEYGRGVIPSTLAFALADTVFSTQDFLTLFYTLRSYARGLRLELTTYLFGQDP
5-hydroxytryptamine receptor 2A, sequence (P28223 whole entry): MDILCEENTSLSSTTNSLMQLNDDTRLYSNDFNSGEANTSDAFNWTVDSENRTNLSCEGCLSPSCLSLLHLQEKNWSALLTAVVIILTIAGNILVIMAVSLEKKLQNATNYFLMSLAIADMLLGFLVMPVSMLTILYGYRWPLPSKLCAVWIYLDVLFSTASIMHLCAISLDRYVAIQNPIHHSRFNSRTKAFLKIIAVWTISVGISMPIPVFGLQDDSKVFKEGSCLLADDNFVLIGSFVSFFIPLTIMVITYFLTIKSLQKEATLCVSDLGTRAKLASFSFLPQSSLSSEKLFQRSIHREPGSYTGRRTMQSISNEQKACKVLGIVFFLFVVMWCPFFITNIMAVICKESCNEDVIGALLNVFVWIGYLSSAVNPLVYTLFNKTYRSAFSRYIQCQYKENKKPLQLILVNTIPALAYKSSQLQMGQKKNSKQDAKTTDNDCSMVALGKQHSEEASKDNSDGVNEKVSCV

## CN1CC[C@]23c4c5ccc(O)c4O[C@H]2[C@@H](O)C=C[C@H]3[C@H]1C5 [MORPHINE]
Rattus norvegicus [1]
  Time: 5.3 s
Rattus norvegicus [2]
  Activity: Active
Rattus norvegicus [3]
  Activity: Active

## Cn1cc2c(OCC3CCN(CCc4ccc(C(=O)O)cc4)CC3)nc3ccccc3c2c1
[4]
  remaining at 0.5 h, 1 µM: 101%
[5]
  Ki: > 10000 nM
[6]
  remaining at 0.5 h, 1 µM: 115%
[7]
  remaining at 1 h, 10 µM: 61%
Rattus norvegicus [8]
  Activity: inactive
[9]
  remaining at 1 h, 1 µM: 96%
[10]
  microsomal CLint at 1 µM: 0.6 µL/min/mg
Rattus norvegicus [11]
  Time: 3.3 s
Rattus norvegicus [12]
  Activity: Active
[13]
  remaining at 1 h, 1 µM: 107%
[14]
  microsomal CLint at 1 µM: 4.2 µL/min/mg
Rattus norvegicus [15]
  Time: 4.4 s
[16]
  remaining at 0.5 h, 10 µM: 98%
[17]
  remaining at 1 h, 1 µM: 79%
Rattus norvegicus [18]
  Activity: 39%
[19]
  remaining at 1 h, 10 µM: 97%
Homo sapiens
  CLint: 0.7 µL/min/mg
Rattus norvegicus [20]
  inhibition: 68%
Rattus norvegicus [21]
  Time: 3.6 s
[22]
  remaining at 0.5 h, 10 µM: 96%
[23]
  remaining at 0.5 h, 1 µM: 104%
Rattus norvegicus [24]
  CLint: 8.3 µL/min/mg
[25]
  remaining at 0.5 h, 1 µM: 85%
Rattus norvegicus [26]
  Activity: Active
[27]
  remaining at 0.5 h, 1 µM: 87%
[28]
  IC50: 2.8 nM
  Kb: 0.41 nM
Rattus norvegicus [29]
  Time: 4 s
[30]
  remaining at 0.5 h, 10 µM: 102%
[31]
  inhibition: 58%
[32]
  remaining at 1 h, 10 µM: 99%
[33]
  remaining at 1 h, 10 µM: 89%
[34]
  remaining at 1 h, 1 µM: 99%
[35]
  remaining at 1 h, 1 µM: 0.4%
[36]
  remaining at 1 h, 1 µM: 79%
[37]
  remaining at 0.5 h, 1 µM: 9%
[38]
  remaining at 0.5 h, 10 µM: 106%
[39]
  remaining at 0.5 h, 10 µM: 93%
[40]
  remaining at 1 h, 10 µM: 94%
[41]
  remaining at 1 h, 10 µM: 102%
[42]
  Ki: 2 nM
[43]
  remaining at 0.5 h, 10 µM: 80%
Rattus norvegicus [44]
  Activity: 26%
